BindingDB's records for doi:10.1016/j.bmcl.2010.04.101 (Indian Institute of Technology, 2010)

Target: T1, Membrane-bound transcription factor site-1 protease (Homo sapiens, UniProt Q14703)
T1 sequence (Q14703 whole entry): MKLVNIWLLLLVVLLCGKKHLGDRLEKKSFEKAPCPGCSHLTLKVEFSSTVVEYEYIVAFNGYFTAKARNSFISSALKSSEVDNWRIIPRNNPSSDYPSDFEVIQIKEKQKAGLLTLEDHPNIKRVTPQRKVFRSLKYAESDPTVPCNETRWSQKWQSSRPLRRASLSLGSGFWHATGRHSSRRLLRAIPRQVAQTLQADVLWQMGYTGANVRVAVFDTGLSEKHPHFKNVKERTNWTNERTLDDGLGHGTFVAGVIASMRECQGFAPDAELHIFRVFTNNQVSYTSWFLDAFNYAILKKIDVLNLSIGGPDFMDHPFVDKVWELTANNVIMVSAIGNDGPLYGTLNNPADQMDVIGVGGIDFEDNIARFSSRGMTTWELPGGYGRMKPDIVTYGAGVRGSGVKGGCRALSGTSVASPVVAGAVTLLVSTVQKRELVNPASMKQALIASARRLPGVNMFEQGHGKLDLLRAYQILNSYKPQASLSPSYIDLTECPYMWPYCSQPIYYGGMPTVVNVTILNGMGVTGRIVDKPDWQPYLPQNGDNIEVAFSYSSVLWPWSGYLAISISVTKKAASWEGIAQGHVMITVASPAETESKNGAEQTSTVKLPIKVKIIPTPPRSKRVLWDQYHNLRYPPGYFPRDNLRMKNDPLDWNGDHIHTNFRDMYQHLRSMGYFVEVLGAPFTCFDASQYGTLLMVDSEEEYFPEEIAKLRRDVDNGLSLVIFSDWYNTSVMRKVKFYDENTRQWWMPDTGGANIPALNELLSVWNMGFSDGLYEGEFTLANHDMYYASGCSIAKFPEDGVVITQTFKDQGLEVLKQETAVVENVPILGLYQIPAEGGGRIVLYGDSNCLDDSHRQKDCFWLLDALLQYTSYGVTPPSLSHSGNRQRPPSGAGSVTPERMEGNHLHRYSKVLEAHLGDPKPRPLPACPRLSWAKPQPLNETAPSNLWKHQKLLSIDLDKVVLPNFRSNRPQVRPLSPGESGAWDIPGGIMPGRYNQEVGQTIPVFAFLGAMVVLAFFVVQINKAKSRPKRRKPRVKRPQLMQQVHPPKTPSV
Test: Inhibition of human recombinant soluble Kexin isozyme 1
Outline: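 Recombinant soluble human SKI-1 (activity normalized to 10 pmol Abz-peptide released per µL per h, 37 °C). Only the E-form was tested, at varying concentrations, with quenched fluorogenic Abz-Q-GPC251–263-Tyx substrate in Tris/Mes/2 mM CaCl2 buffer at 37 °C. RFU (ex 320/em 420 nm) were read from 0–6 h and converted to cleavage rates. Ki came from Dixon plots at 0.1, 0.05 and 0.025 mM substrate.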

| Compound | Ki [µM] |
| --- | --- |
| O=C(COc1ccccc1/N=N/c1ccccc1OCC(=O)N[C@@H](Cc1ccccc1)C(=O)OCc1ccccc1)N[C@@H](Cc1ccccc1)C(=O)OCc1ccccc1 | 11.8 |
| O=C(O)CNC(=O)COc1ccccc1/N=N/c1ccccc1OCC(=O)NCC(=O)O | 265 |
| O=C(COc1ccccc1/N=N/c1ccccc1OCC(=O)N[C@@H](Cc1ccccc1)C(=O)N[C@@H](Cc1ccccc1)C(=O)O)N[C@@H](Cc1ccccc1)C(=O)N[C@@H](Cc1ccccc1)C(=O)O | 140 |
| CC(C)[C@H](NC(=O)COc1ccccc1/N=N/c1ccccc1OCC(=O)N[C@H](C(=O)O)C(C)C)C(=O)O | 75 |
| O=C(COc1ccccc1/N=N/c1ccccc1OCC(=O)N[C@@H](Cc1ccccc1)C(=O)O)N[C@@H](Cc1ccccc1)C(=O)O | 225 |
| CC(C)[C@H](NC(=O)COc1ccccc1/N=N/c1ccccc1OCC(=O)N[C@H](C(=O)OCc1ccccc1)C(C)C)C(=O)OCc1ccccc1 | 125 |
